We go through six compounds from ChEMBL document CHEMBL1152428 (Bioorg Med Chem, 2009).

The structures appear in SMILES notation. Calls of active or inactive are those of the source. The calls are words filed in the database; no cut-off is given here.

A short description of assay [1]: Inhibition of Marthasterias glacialis CDK1/cyclin B after 30 mins by scintillation counting.
For assay [2], the target named is Glycogen synthase kinase-3 (Sus scrofa, UniProt B2LUN4+I6LNT8). Kind of assay: Inhibition of pig brain GSK3alpha/beta after 30 mins by scintillation counting.
In assay [3] the target is Cyclin-dependent kinase 5/CDK5 activator 1 (Homo sapiens, UniProt Q00535). The experiment in a line: Inhibition of GST-fused recombinant CDK5/p25 expressed in Escherichia coli after 30 mins by scintillation counting.
The target in assay [4] is Cyclin-dependent protein kinase PHO85 (Saccharomyces cerevisiae S288c) (UniProt P17157). Kind of assay: Inhibition of Saccharomyces cerevisiae YRP1 Pho85 assessed as induction of nuclear localization of GFP-tagged transcription factor Pho4 at 250 uM after 3 hrs by fluorescence microscopy. Summed up: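 The drug-sensitized strain YRP1 (snq2Δ pdr5Δ erg6Δ) carried a Pho4-GFP plasmid. Cells were grown overnight without uracil, diluted to OD600 0.5 and treated with 250 µM drug, with methanol as vehicle. After 3 h, GFP localization was examined by fluorescence microscopy (excitation 455–495 nm).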

Assay [5] has as its target Cyclin-dependent kinase 1 (Saccharomyces cerevisiae S288c, UniProt P00546). Kind of assay: Inhibition of hemagglutininin-tagged Saccharomyces cerevisiae MNY629 Cdc28/Clb2. A digest of the protocol:
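Cdc28/Clb2-HA was immunoprecipitated from strain MNY629 extracts with anti-HA and protein A/G agarose. Kinase reactions ran 30 min at 30 °C with histone H1, 15 µmol/l [γ-33P]ATP (stock) and varying drug concentrations in buffer C (25 mM MOPS pH 7.2, 15 mM MgCl2, 5 mM EGTA, 1 mM DTT, phosphatase inhibitors). Products were spotted on P81 paper, washed in 1% phosphoric acid and counted by scintillation. IC50 was taken from the dose–response curve.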

The test system of assay [6] is Saccharomyces cerevisiae. Kind of assay: Growth inhibition of drug-sensitized Saccharomyces cerevisiae YRP1 assessed as growth deffect. The format is functional, organism-based. Summed up:
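Growth defect of the drug-sensitized YRP1 strain (snq2Δ pdr5Δ erg6Δ) was scored on agar plates by halo assay.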

A short description of assay [7]: Inhibition of histidine6-tagged Plasmodium falciparum recombinant GSK3 expressed in Escherichia coli by scintillation counting.
For assay [8], the target named is Cyclin-dependent protein kinase PHO85 (Saccharomyces cerevisiae S288c) (UniProt P17157). Kind of assay: Binding affinity to Saccharomyces cerevisiae Pho85. Summed up:
(§1)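 Budding yeast grown to OD600 ~2 were lysed under 2.5 kbar pressure in breaking buffer (25 mM Tris pH 7.4, 100 mM NaCl, 0.2% Triton X100, phosphatase and protease inhibitors) and clarified. The lysate was incubated with Sepharose matrices carrying linker-attached drug (3 µmol/ml resin), methyl control or ethanolamine-blocked beads. Bound proteins were eluted in Laemmli buffer and analysed by SDS–PAGE with silver staining or western blot.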

In assay [9] the target is Cyclin-dependent kinase 1 (Saccharomyces cerevisiae S288c) (UniProt P00546). The experiment in a line: Binding affinity to Saccharomyces cerevisiae Cdc28. Summed up: as §1
Sequence of Cyclin-dependent kinase 1 (Saccharomyces cerevisiae S288c) (P00546 2-298 limits assumed): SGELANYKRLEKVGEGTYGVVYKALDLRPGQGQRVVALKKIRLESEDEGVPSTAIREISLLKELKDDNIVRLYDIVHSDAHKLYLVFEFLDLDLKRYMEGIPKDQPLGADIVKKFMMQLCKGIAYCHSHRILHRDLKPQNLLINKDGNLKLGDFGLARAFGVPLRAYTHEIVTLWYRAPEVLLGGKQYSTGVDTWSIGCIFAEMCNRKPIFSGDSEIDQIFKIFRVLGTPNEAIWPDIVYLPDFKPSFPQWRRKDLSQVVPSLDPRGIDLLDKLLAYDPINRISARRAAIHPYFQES

Sequence of Cyclin-dependent kinase 5/CDK5 activator 1 (Q00535 whole entry, the tested form may be a part): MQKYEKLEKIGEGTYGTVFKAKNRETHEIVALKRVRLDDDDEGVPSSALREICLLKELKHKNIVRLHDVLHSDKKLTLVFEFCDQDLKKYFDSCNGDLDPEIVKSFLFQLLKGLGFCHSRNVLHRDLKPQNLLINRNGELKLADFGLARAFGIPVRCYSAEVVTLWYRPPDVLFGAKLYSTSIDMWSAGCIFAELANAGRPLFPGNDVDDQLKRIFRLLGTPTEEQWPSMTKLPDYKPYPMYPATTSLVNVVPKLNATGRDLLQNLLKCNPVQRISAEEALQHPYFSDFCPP
Sequence of Cyclin-dependent kinase 5/CDK5 activator 1 (Q15078 whole entry, further chain, the tested form may be a part): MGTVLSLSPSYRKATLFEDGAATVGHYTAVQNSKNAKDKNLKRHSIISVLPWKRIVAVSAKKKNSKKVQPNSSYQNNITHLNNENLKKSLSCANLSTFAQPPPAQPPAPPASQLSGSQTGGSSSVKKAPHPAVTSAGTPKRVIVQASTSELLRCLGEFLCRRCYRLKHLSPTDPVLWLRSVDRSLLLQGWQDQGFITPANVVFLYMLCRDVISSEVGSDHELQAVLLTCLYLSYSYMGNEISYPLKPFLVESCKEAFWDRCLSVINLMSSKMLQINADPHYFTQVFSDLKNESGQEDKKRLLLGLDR
Sequence of Cyclin-dependent kinase 1 (P00546 whole entry): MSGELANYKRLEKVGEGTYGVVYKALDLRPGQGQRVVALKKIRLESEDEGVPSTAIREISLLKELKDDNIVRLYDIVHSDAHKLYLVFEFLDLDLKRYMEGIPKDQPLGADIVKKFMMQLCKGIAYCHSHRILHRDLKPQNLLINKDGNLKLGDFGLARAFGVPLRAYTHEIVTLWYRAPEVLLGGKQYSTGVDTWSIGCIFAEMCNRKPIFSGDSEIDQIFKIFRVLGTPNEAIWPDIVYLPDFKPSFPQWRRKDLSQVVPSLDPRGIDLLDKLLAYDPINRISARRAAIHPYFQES
Sequence of Cyclin-dependent protein kinase PHO85 (Saccharomyces cerevisiae S288c) (P17157 whole entry): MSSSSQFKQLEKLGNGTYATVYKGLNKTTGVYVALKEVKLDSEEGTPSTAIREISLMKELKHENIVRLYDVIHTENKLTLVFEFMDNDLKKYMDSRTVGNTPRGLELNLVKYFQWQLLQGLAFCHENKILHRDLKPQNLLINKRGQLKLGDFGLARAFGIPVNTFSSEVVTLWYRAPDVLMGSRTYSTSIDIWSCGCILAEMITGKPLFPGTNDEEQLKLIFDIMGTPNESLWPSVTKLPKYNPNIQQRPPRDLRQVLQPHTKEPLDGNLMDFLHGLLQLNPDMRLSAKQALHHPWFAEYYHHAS

In general, IC50 refers to the midpoint of a concentration-inhibition curve. For the compound `CCCCc1c(-c2ccc(OCCOCCOCCN)cc2)n(C)c2nccnc12`, the IC50 was found to be 100 µM in [1], 45 µM in [2] and 50 µM in assay [3].

Turning to `CCCCc1c(-c2ccc(O)c(-c3cn(CCOCCOCCN)nn3)c2)[nH]c2nccnc12`, the IC50 was 6.7 µM in [1], 5.8 µM in [2] and over 10 µM in [3].

On to `CCCCc1c(-c2ccc(OCCOCCOCCN)cc2)[nH]c2nccnc12`, for which the IC50 in [1] is 0.23 µM; in [2] it was 0.34 µM; in assay [3] it was 0.66 µM.

Take `CCCCc1c(-c2ccc(O)c(-c3cn(CCOCCOCCN)nn3)c2)n(C)c2nccnc12`: the IC50 in assay [1], in assay [2] and in assay [3] was over 10 µM in each case.

On to `CCCCc1c(-c2ccc(O)cc2)[nH]c2nccnc12` [ALOISINE A], for which the outcome in assay [4] was Active. Besides, the figures for the IC50 in assay [5], in assay [2] and in assay [7] were 2.5 µM, 0.65 µM and 5.5 µM, respectively. Further, in assay [6], the “growth inhibition (GI)” value was “inactive”.

`CCCCc1c(-c2ccc(O)cc2)n(C)c2nccnc12` [N-METHYL-ALOISINE A]: the outcome in assay [8] and in assay [9] was inactive. In addition, the IC50 in [1] is 140 µM; in assay [5], over 33 µM; in assay [2] it was over 200 µM; in assay [7], over 100 µM; in [3] it was 160 µM.
